Consider six molecules from ChEMBL document CHEMBL5329164, “Design, synthesis, and evaluation of BTK-targeting PROTACs with optimized bioavailability in vitro and in vivo” (RSC Med Chem, 2023).

Data set [1] in a line: Solubility in DMSO:Cremophor EL:1xPBS mixture at 10 mg/ml. The data set is classed as physicochemical.
Data set [2] can be described thus: Solubility in DMSO:Cremophor EL:1xPBS mixture at 10 mg/ml incubated for 7 days. The data set is classed as physicochemical. Conditions: 168 h, time 7 day.
Data set [3] addresses T1, Protein cereblon/Tyrosine-protein kinase BTK (Homo sapiens) (UniProt Q06187+Q96SW2). Nature of the data set: PROTAC activity at CRBN/ BTK in human Ramos cells assessed as induction of BTK degradation at 500 nM incubated for 24 hrs by immunoblot analysis relative to control. The data set is classed as cell-based. Summed up: (§1)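 Ramos cells in supplemented RPMI 1640 were plated at 3×10^5 cells/well and treated with compound for 24 h. Lysates in SDS sample buffer were heated at 100 °C for 15 min and run on 10% SDS-PAGE, then transferred to PVDF. Membranes were probed overnight at 4 °C for BTK, GSPT1 and β-actin.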
A general note: Immunoblotting shows a protein as a band on a membrane.

Data set [4] in a line: Apparent permeability across apical to basal side in MDCK-II cells at 10 uM measured for 120 mins by LC-MS/MS analysis. Conditions: dog. The data set is classed as ADME, cell-based, Canis lupus familiaris. Put shortly: (§2)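 MDCK monolayers were grown on Transwell inserts (5 x 10^4 cells/cm²) and used at day 5. Compound at 10 μM in HBSS with 10 mM Hepes, pH 7.40, was dosed apically or basolaterally and incubated at 37±1 °C. Lucifer yellow passage below 1% confirmed monolayer integrity.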

A short description of data set [5]: Apparent permeability across basal to apical side in MDCK-II cells at 10 uM measured for 120 mins by LC-MS/MS analysis. The data set is classed as ADME, cell-based, Canis lupus familiaris. Conditions: dog. Summed up:
as §2

Data set [6] can be described thus: Apparent permeability across apical to basal side in MDCK-II cells assessed as compound recovery at 10 uM measured for 120 mins by LC-MS/MS analysis. Type of data set: ADME, cell-based, Canis lupus familiaris. Conditions: dog, read-out: Drug recovery. Put shortly: (§3)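 MDCK monolayers were grown on Transwell inserts (5 x 10^4 cells/cm²) and used at day 5. Compound at 10 μM in HBSS with 10 mM Hepes, pH 7.40, was dosed apically or basolaterally and incubated at 37±1 °C. Receiver and donor samples were taken at 120 min and quantified by LC-MS/MS against an internal standard. Lucifer yellow passage below 1% confirmed monolayer integrity.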

Data set [7] in a line: Apparent permeability across basal to apical side in MDCK-II cells assessed as compound recovery at 10 uM measured for 120 mins by LC-MS/MS analysis. Type of data set: ADME, cell-based, Canis lupus familiaris. Conditions: dog, read-out: Drug recovery. Put shortly: as §3
A short description of data set [8]: Stability in mouse liver microsomes assessed as half life at 1 uM preincubated for 10 mins followed by reaction initiation measured upto 60 mins in presence of NADPH. The data set is classed as ADME, Microsome. Conditions: time < 70 min. Summed up:
(§4)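 Compound at 1 μM final was incubated with 0.5 mg/mL mouse, rat, dog, monkey or human liver microsomes in 100 mM PBS, pH 7.4, with 1 mM NADPH at 37 °C after a 10 min preincubation. Reactions were stopped at 0, 5, 15, 30 and 60 min with ice-cold acetonitrile containing tolbutamide. Supernatants were taken for bioanalysis.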
A general note: Liver microsomes are a subcellular fraction often used to study metabolism.

A short description of data set [9]: Stability in mouse liver microsomes assessed as intrinsic clearance measured per mg protein at 1 uM preincubated for 10 mins followed by reaction initiation measured upto 60 mins in presence of NADPH. Type of data set: ADME, Microsome. Conditions: time < 70 min, read-out: CLH. Put shortly: as §4
Data set [10] is described as follows: Stability in rat liver microsomes assessed as half life at 1 uM preincubated for 10 mins followed by reaction initiation measured upto 60 mins in presence of NADPH. The data set is classed as ADME, Microsome. Conditions: time < 70 min. Summed up:
as §4

Data set [11] can be described thus: Stability in rat liver microsomes assessed as intrinsic clearance measured per mg protein at 1 uM preincubated for 10 mins followed by reaction initiation measured upto 60 mins in presence of NADPH. The data set is classed as ADME, Microsome. Conditions: time < 70 min, read-out: CLH. Summed up: as §4
Data set [12] in a line: Stability in dog liver microsomes assessed as half life at 1 uM preincubated for 10 mins followed by reaction initiation measured upto 60 mins in presence of NADPH. Type of data set: ADME, Canis lupus familiaris, Microsome. Conditions: time < 70 min. Put shortly: as §4
Data set [13] in a line: Stability in dog liver microsomes assessed as intrinsic clearance measured per mg protein at 1 uM preincubated for 10 mins followed by reaction initiation measured upto 60 mins in presence of NADPH. Type of data set: ADME, Canis lupus familiaris, Microsome. Conditions: time < 70 min, read-out: CLH. Summed up: as §4
Data set [14] in a line: Stability in monkey liver microsomes assessed as half life at 1 uM preincubated for 10 mins followed by reaction initiation measured upto 60 mins in presence of NADPH. Conditions: rhesus monkey, time < 70 min. Type of data set: ADME, Macaca mulatta, Microsome. Summed up:
as §4

A short description of data set [15]: Stability in monkey liver microsomes assessed as intrinsic clearance measured per mg protein at 1 uM preincubated for 10 mins followed by reaction initiation measured upto 60 mins in presence of NADPH. Conditions: rhesus monkey, time < 70 min, read-out: CLH. The data set is classed as ADME, Macaca mulatta, Microsome. Summed up: as §4
Data set [16] can be described thus: Stability in human liver microsomes assessed as half life at 1 uM preincubated for 10 mins followed by reaction initiation measured upto 60 mins in presence of NADPH. Type of data set: ADME, Microsome. Conditions: time < 70 min. Summed up:
as §4

Data set [17] is described as follows: Stability in human liver microsomes assessed as intrinsic clearance measured per mg protein at 1 uM preincubated for 10 mins followed by reaction initiation measured upto 60 mins in presence of NADPH. Type of data set: ADME, Microsome. Conditions: time < 70 min, read-out: CLH. Put shortly:
as §4

Data set [18] is described as follows: Half life in BALB/c mouse at 2 mg/kg, iv measured for 24 hrs by LCMS analysis. The data set is classed as ADME, organism-based. Conditions: in vivo. Put shortly: (§5)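 Male Balb/c mice, 9 per group, dosed intravenously at 2 mg/kg. Blood was drawn into EDTA-K2 tubes at 0.083, 0.25, 0.5, 1, 2, 4, 6, 8 and 24 h. Plasma was separated by centrifugation at 2000 g for 10 min and precipitated with acetonitrile containing tolbutamide internal standard. Analysis was by LC-MS on a polar C18 column with a water/acetonitrile 0.1% formic acid gradient.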

Data set [19] in a line: Clearance in BALB/c mouse at 2 mg/kg, iv measured for 24 hrs by LCMS analysis. The data set is classed as ADME, organism-based. Conditions: in vivo. Summed up:
as §5

A short description of data set [20]: AUClast in BALB/c mouse at 2 mg/kg, iv measured for 24 hrs by LCMS analysis. Conditions: in vivo. The data set is classed as ADME, organism-based. Further details: time 24 hrs, dose 2 mg/kg, route iv. Summed up: as §5
Data set [21] in a line: Apparent volume of distribution in BALB/c mouse at 2 mg/kg, iv measured for 24 hrs by LCMS analysis. Conditions: in vivo, read-out: Vz. Type of data set: ADME, organism-based. Summed up:
as §5

Data set [22] in a line: Half life in BALB/c mouse at 5 mg/kg, po measured for 24 hrs by LCMS analysis. The data set is classed as ADME, organism-based. Conditions: in vivo. Summed up: (§6)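 Male Balb/c mice, 9 per group, dosed intragastrically at 5 mg/kg; the same compounds were also given iv at 2 mg/kg. Blood was drawn into EDTA-K2 tubes at 0.25, 0.5, 1, 2, 4, 6, 8 and 24 h. Plasma proteins were precipitated with acetonitrile containing tolbutamide. Quantification was by LC-MS on a C18 column with a formic acid water/acetonitrile gradient.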

A short description of data set [23]: AUClast in BALB/c mouse at 5 mg/kg, po measured for 24 hrs by LCMS analysis. Type of data set: ADME, organism-based. The arrangement: dose 5 mg/kg, time 24 hrs, route po. Conditions: in vivo. Put shortly:
as §6

Data set [24] is described as follows: Cmax in BALB/c mouse at 5 mg/kg, po measured for 24 hrs by LCMS analysis. Type of data set: ADME, organism-based. Further details: dose 5 mg/kg, time 24 hrs, route po. Conditions: in vivo. Summed up: as §6
The nature of data set [25]: Tmax in BALB/c mouse at 5 mg/kg, po measured for 24 hrs by LCMS analysis. Type of data set: ADME, organism-based. Conditions: in vivo. Put shortly: as §6
The nature of data set [26]: Oral bioavailability in BALB/c mouse at 5 mg/kg measured for 24 hrs by LCMS analysis. The data set is classed as ADME, organism-based. Conditions: in vivo. Put shortly: as §6
Data set [27] has as its target T1, Protein cereblon/Tyrosine-protein kinase BTK (Homo sapiens). Nature of the data set: PROTAC activity at CRBN/ BTK in human Ramos cells assessed as induction of BTK degradation at 100 nM incubated for 24 hrs by immunoblot analysis relative to control. Type of data set: cell-based. Summed up:
as §1

For data set [28] the target is unchanged. Nature of the data set: PROTAC activity at CRBN/ BTK in human Ramos cells assessed as induction of BTK degradation at 300 nM incubated for 24 hrs by immunoblot analysis relative to control. The data set is classed as cell-based. Summed up:
as §1

T1 sequence (Q06187 2-659 limits assumed): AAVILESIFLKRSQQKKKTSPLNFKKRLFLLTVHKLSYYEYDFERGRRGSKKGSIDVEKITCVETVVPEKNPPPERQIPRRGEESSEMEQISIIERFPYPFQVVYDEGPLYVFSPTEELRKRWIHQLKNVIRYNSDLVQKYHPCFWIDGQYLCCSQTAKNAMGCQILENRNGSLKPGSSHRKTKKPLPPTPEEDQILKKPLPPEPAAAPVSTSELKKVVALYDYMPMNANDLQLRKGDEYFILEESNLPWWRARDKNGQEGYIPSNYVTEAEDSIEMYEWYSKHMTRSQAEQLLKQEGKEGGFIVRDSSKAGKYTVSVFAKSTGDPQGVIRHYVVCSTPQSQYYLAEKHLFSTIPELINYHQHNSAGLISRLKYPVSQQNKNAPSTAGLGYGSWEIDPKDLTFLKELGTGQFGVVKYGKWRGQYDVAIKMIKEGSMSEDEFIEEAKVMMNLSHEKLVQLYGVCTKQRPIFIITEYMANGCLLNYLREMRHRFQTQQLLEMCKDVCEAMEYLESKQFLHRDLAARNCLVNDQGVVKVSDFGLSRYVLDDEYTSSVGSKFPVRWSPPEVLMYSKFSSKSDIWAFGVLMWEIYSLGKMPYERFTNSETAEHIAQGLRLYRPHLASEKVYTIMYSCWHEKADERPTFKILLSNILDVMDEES
T1 sequence (Q96SW2 whole entry partner): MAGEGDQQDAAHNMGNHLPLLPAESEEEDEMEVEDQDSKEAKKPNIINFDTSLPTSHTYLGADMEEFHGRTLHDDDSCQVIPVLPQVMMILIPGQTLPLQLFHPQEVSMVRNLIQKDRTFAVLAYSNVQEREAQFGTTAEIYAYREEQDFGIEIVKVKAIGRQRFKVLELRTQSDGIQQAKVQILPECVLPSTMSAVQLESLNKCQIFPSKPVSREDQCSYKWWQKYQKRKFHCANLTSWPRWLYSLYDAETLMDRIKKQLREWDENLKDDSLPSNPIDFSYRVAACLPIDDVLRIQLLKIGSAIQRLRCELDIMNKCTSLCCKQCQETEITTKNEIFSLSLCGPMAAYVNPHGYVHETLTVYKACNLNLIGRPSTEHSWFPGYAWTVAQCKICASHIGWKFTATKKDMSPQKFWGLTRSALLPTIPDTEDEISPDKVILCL

On to `Nc1ncnc2c1c(-c1ccc(Oc3ccccc3)cc1)nn2C1CCN(C2CN(C3CN(c4ccc5c(c4)C(=O)N(C4CCC(=O)NC4=O)C5=O)C3)C2)CC1` (configuration not stated), for which the solubility entry in data set [1] and in [2] was “Insoluble” each time.

As to `C=CC(=O)N1CCC[C@@H](n2nc(-c3ccc(Oc4ccccc4)cc3)c3c(N)ncnc32)C1` [IBRUTINIB], the solubility entry in data set [1] is on record as “Soluble”; in [2] it was “Insoluble”.

Consider `Nc1ncnc2c1c(-c1ccc(Oc3ccccc3)cc1)nn2[C@@H]1CCCN(C(=O)Nc2ccc3c(c2)C(=O)N(C2CCC(=O)NC2=O)C3=O)C1` (some centres not stated), for which the Activity in [3] was 100%.

For `Nc1ncnc2c1c(-c1ccc(Oc3ccccc3)cc1)nn2C1CCN(C(=O)Cc2ccc(Nc3ccc4c(c3)CN(C3CCC(=O)NC3=O)C4=O)cc2)CC1` (configuration not stated), the Papp A→B at 2 h, 10 µM in [4] is 0.003 ×10⁻⁶ cm/s. The Papp B→A at 2 h, 10 µM in data set [5] was 0.25 ×10⁻⁶ cm/s. Besides, the recovery at 2 h, 10 µM in data set [6] was 98.5%; in [7], 101%. Moreover, the half-life at 1 µM in data set [8] amounted to 13 min; in [10], 24.8 min; in data set [12], 28.5 min; in data set [14], 8.91 min; in [16] it was 9.46 min. In addition, the microsomal CLint at 1 µM in [9] came out at 107 µL/min/mg; in [11] it was 55.9 µL/min/mg; in [13] it was 48.7 µL/min/mg; in data set [15] it was 156 µL/min/mg; in data set [17], 147 µL/min/mg. Further, the half-life in [18] was 296 min; in [22], 87 min. In data set [19], the clearance is 4.08 mL/min/kg. Also, the AUC(0-t) at 24 h in data set [20] was 8120 ng·h/mL; in data set [23], 103 ng·h/mL. In addition, the Vd in data set [21] came to 1.74 L/kg. Moreover, the Cmax in data set [24] worked out at 83.2 ng/mL. In data set [25], the Tmax was found to be 30 min. This molecule also had a bioavailability in data set [26] of 0.51%.

In the case of `Nc1ncnc2c1c(-c1ccc(Oc3ccccc3)cc1)nn2[C@@H]1CCCN(C(=O)c2ccc(Nc3ccc4c(c3)CN(C3CCC(=O)NC3=O)C4=O)cc2)C1` (some centres not stated), the Activity amounted to 6.9% in [27] and 12% in data set [28].

With `CC(C)NCC(O)COc1ccc(CC(N)=O)cc1` (configuration not stated) [ATENOLOL], the recovery at 2 h, 10 µM in data set [6] came out at 94.4%; in [7], 99.5%.

As usually defined, the Papp A→B is the apparent permeability from the apical to the basolateral side of a cell layer. For orientation: Papp B→A means the apparent permeability from the basolateral to the apical side of a cell layer. The term half-life denotes how long it takes for the measured level to halve. In general, clearance refers to the rate of elimination divided by the concentration. Usually AUC(0-t) stands for the area under the concentration-time curve up to a stated or last time point. By Cmax is commonly meant the highest concentration seen after dosing. One may read the Tmax as the time at which the peak concentration occurs. One may read the bioavailability as dose-corrected exposure relative to a reference, in per cent.
